{
  "source": "ChEMBL document CHEMBL4732226",
  "about": "“Discovery of a potent G-protein-coupled receptor 119 agonist for the treatment of type 2 diabetes” (Bioorg Med Chem, 2021)",
  "key": {"[1]": {"experiment": "Toxicity in female Wistar rat assessed as creatinine level at 400 mg/kg, po after 28 days (reference value: 0.6 +/- 0.04 mg/dl)", "format": "organism-based", "settings": "in vivo, 672 h, time 28 day"}, "[2]": {"experiment": "Toxicity in female Wistar rat assessed as ratio of uterus to body weight at 400 mg/kg, po after 28 days (reference value: 0.335 +/- 0.108)", "format": "organism-based", "settings": "in vivo, 672 h, time 28 day"}, "[3]": {"experiment": "Toxicity in male Wistar rat assessed as AST level at 400 mg/kg, po after 28 days (reference value: 119.4 +/- 9.3 U/L)", "format": "organism-based", "settings": "in vivo, 672 h, time 28 day"}, "[4]": {"experiment": "Toxicity in female Wistar rat assessed as albumin level at 200 mg/kg, po after 28 days (reference value: 3.57 +/- 0.14 g.dl)", "format": "organism-based", "settings": "in vivo, 672 h, time 28 day"}, "[5]": {"experiment": "Toxicity in female Wistar rat assessed as ratio of spleen to body weight at 200 mg/kg, po after 28 days (reference value: 0.244 +/- 0.032)", "format": "organism-based", "settings": "in vivo, 672 h, time 28 day"}, "[6]": {"experiment": "Toxicity in female Wistar rat assessed as glucose level at 400 mg/kg, po after 28 days (reference value: 78.4 +/- 8.36 mg/dl)", "format": "organism-based", "settings": "in vivo, 672 h, time 28 day"}, "[7]": {"experiment": "Toxicity in male Wistar rat assessed as ratio of kidney to body weight at 100 mg/kg, po after 28 days (reference value: 0.787 +/- 0.078)", "format": "organism-based", "settings": "in vivo, 672 h, time 28 day"}, "[8]": {"experiment": "Toxicity in male Wistar rat assessed as ratio of brain to body weight at 100 mg/kg, po after 28 days (reference value: 0.766 +/- 0.038)", "format": "organism-based", "settings": "in vivo, 672 h, time 28 day"}, "[9]": {"experiment": "Toxicity in male Wistar rat assessed as ALT level at 400 mg/kg, po after 28 days (reference value: 30.47 +/- 2.63 U/L)", "format": "organism-based", "settings": "in vivo, 672 h, time 28 day"}, "[10]": {"experiment": "Toxicity in female Wistar rat assessed as reduction in body weight at 100 to 400 mg/kg, po after 28 days", "format": "organism-based", "settings": "in vivo, 672 h, dose 100-400 mg/kg, time 28 day", "procedure,_shortened": "(§1)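 Repeated-dose oral toxicity by gavage in Wistar rats, 10 males and 10 females per group, given 100, 200 or 400 mg/kg once daily for 28 days. Endpoints were clinical signs, mortality, neurobehaviour, food intake, ophthalmic examination and body weight. Animals were sacrificed on day 29 for blood biochemistry, organ-to-body weight ratios and histopathology.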"}, "[11]": {"experiment": "Toxicity in male Wistar rat assessed as ALP level at 100 mg/kg, po after 28 days (reference value: 174.77 +/- 25.42 U/L)", "format": "organism-based", "settings": "in vivo, 672 h, time 28 day"}, "Rattus norvegicus": {"tested_on": "Rattus norvegicus", "experiment": "Antidiabetic activity in Sprague-Dawley rat assessed as reduction in HFD-induced body weigh gain at 25 to 50 mg/kg/day, po for 28 days", "format": "functional, organism-based", "settings": "dose 25-50 mg/kg/day, time 28.0 day", "procedure,_shortened": "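Male SD rats were fed high-fat diet for 12 weeks, with a normal-chow group alongside, then split into 4 treatment groups. Oral dosing at 25 or 50 mg/kg/day for 28 days in PG450/Tween 80/0.1% Na-CMC (5:5:90). Body weight recorded daily.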"}, "[12]": {"experiment": "Toxicity in male Wistar rat assessed as AST level at 200 mg/kg, po after 28 days (reference value: 119.4 +/- 9.3 U/L)", "format": "organism-based", "settings": "in vivo, 672 h, time 28 day"}, "[13]": {"experiment": "Toxicity in female Wistar rat assessed as albumin level at 100 mg/kg, po after 28 days (reference value: 3.57 +/- 0.14 g.dl)", "format": "organism-based", "settings": "in vivo, 672 h, time 28 day"}, "[14]": {"experiment": "Toxicity in female Wistar rat assessed as ALT level at 100 mg/kg, po after 28 days (reference value: 21.28 +/- 2.31 U/L)", "format": "organism-based", "settings": "in vivo, 672 h, time 28 day"}, "[15]": {"experiment": "Toxicity in male Wistar rat assessed as ALT level at 100 mg/kg, po after 28 days (reference value: 30.47 +/- 2.63 U/L)", "format": "organism-based", "settings": "in vivo, 672 h, time 28 day"}, "[16]": {"experiment": "Toxicity in male Wistar rat assessed as albumin level at 200 mg/kg, po after 28 days (reference value: 3.56 +/- 0.08 g.dl)", "format": "organism-based", "settings": "in vivo, 672 h, time 28 day"}, "[17]": {"experiment": "Toxicity in female Wistar rat assessed as mortality up to 400 mg/kg, po after 28 days", "format": "organism-based", "settings": "in vivo, 672 h, time 28 day", "procedure,_shortened": "as §1"}, "[18]": {"experiment": "Toxicity in female Wistar rat assessed as ratio of brain to body weight at 100 mg/kg, po after 28 days (reference value: 1.1 +/- 0.078)", "format": "organism-based", "settings": "in vivo, 672 h, time 28 day"}, "[19]": {"experiment": "Toxicity in female Wistar rat assessed as globulin level at 200 mg/kg, po after 28 days (reference value: 2.44 +/- 0.18 g/dl)", "format": "organism-based", "settings": "in vivo, 672 h, time 28 day"}, "[20]": {"experiment": "Toxicity in male Wistar rat assessed as glucose level at 200 mg/kg, po after 28 days (reference value: 89.02 +/- 13.41 mg/dl)", "format": "organism-based", "settings": "in vivo, 672 h, time 28 day"}, "[21]": {"experiment": "Toxicity in male Wistar rat assessed as globulin level at 100 mg/kg, po after 28 days (reference value: 2.62 +/- 0.12 g/dl)", "format": "organism-based", "settings": "in vivo, 672 h, time 28 day"}, "[22]": {"experiment": "Toxicity in female Wistar rat assessed as urea level at 100 mg/kg, po after 28 days (reference value: 48.09 +/- 5.3 mg/dl)", "format": "organism-based", "settings": "in vivo, 672 h, time 28 day"}, "[23]": {"experiment": "Tmax in Wistar rat at 10 mg/kg, po up to 24 hrs", "format": "ADME, organism-based", "settings": "in vivo", "procedure,_shortened": "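Single oral dose at 10 mg/kg given to male Wistar rats and to Beagle dogs; bioavailability also determined in both species.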"}, "[24]": {"experiment": "Toxicity in female Wistar rat assessed as ratio of heart to body weight at 100 mg/kg, po after 28 days (reference value: 0.38 +/- 0.037)", "format": "organism-based", "settings": "in vivo, 672 h, time 28 day"}, "Mus musculus": {"tested_on": "Mus musculus", "experiment": "Antidiabetic activity in po dosed db/db mouse assessed as reduction in blood glucose level administered up to 14 days pretreated for 30 mins followed by glucose-stimulation and measured up to 120 mins by OGTT method relative to control", "format": "functional, organism-based", "settings": "dose 1-50 mg/kg, time day <=14", "procedure,_shortened": "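Male db/db mice dosed orally once daily for 14 days at 1 to 50 mg/kg. Oral glucose 2 g/kg given 30 min after dosing, then blood glucose followed for 0–120 min. Glucose AUC determined on day 1 and day 14; mean ± s.e.m.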"}, "[25]": {"experiment": "Toxicity in female Wistar rat assessed as ratio of ovaries to body weight at 200 mg/kg, po after 28 days (reference value: 0.091 +/- 0.009)", "format": "organism-based", "settings": "in vivo, 672 h, time 28 day"}, "[26]": {"experiment": "Toxicity in male Wistar rat assessed as ALP level at 400 mg/kg, po after 28 days (reference value: 174.77 +/- 25.42 U/L)", "format": "organism-based", "settings": "in vivo, 672 h, time 28 day"}, "[27]": {"experiment": "AUC(0 to infinity) in Sprague-Dawley rat at 25 mg/kg, po up to 24 hrs", "format": "ADME, organism-based", "design": "route oral, dose 25 mg/kg, time <=24", "settings": "in vivo", "procedure,_shortened": "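Male SD rats fasted overnight, water ad libitum, fed 4 h after dosing. Single oral gavage of 25 mg/kg as a homogeneous suspension in 0.5% Tween 80 in 0.5% Na-CMC. Blood drawn into Na-heparin tubes at 0.25, 0.5, 1, 2, 4, 6, 8 and 24 h; plasma stored at -70°C. Parameters by non-compartmental analysis, with C0 taken as zero and BLQ samples set to zero.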"}, "[28]": {"experiment": "Toxicity in female Wistar rat assessed as AST level at 400 mg/kg, po after 28 days (reference value: 128.84 +/- 21.42 U/L)", "format": "organism-based", "settings": "in vivo, 672 h, time 28 day"}, "[29]": {"experiment": "Toxicity in female Wistar rat assessed as urea level at 200 mg/kg, po after 28 days (reference value: 48.09 +/- 5.3 mg/dl)", "format": "organism-based", "settings": "in vivo, 672 h, time 28 day"}},
  "note": "Activity calls are given as the source filed them. No cut-off for these calls is given here.",
  "data": [
    {"smiles": "Cc1c(Oc2cccc(/C=C3\\SC(=O)NC3=O)c2)ncnc1OC1CCN(C(=O)OC(C)(C)C)CC1", "values": [
      {"measurement": "Activity", "setting": "[1]", "result": 0.6, "unit": "mg/dL"},
      {"measurement": "Ratio", "setting": "[2]", "result": 0.429},
      {"measurement": "Activity", "setting": "[3]", "result": 116.36, "unit": "U/L"},
      {"measurement": "Activity", "setting": "[4]", "result": 3.65, "unit": "g/dL"},
      {"measurement": "Ratio", "setting": "[5]", "result": 0.242},
      {"measurement": "Activity", "setting": "[6]", "result": 76.54, "unit": "mg/dL"},
      {"measurement": "Ratio", "setting": "[7]", "result": 0.831},
      {"measurement": "Ratio", "setting": "[8]", "result": 0.83},
      {"measurement": "Activity", "setting": "[9]", "result": 29.6, "unit": "U/L"},
      {"measurement": "Activity", "setting": "[10]", "result": "Non-Toxic"},
      {"measurement": "Activity", "setting": "[11]", "result": 152.22, "unit": "U/L"},
      {"measurement": "Activity", "setting": "Rattus norvegicus", "result": "inactive"},
      {"measurement": "Activity", "setting": "[12]", "result": 116.98, "unit": "U/L"},
      {"measurement": "Activity", "setting": "[13]", "result": 3.59, "unit": "g/dL"},
      {"measurement": "Activity", "setting": "[14]", "result": 22.37, "unit": "U/L"},
      {"measurement": "Activity", "setting": "[15]", "result": 28.9, "unit": "U/L"},
      {"measurement": "Activity", "setting": "[16]", "result": 3.61, "unit": "g/dL"},
      {"measurement": "Activity", "setting": "[17]", "result": "Non-Toxic"},
      {"measurement": "Ratio", "setting": "[18]", "result": 1.103},
      {"measurement": "Activity", "setting": "[19]", "result": 2.42, "unit": "g/dL"},
      {"measurement": "Activity", "setting": "[20]", "result": 75.19, "unit": "mg/dL"},
      {"measurement": "Activity", "setting": "[21]", "result": 2.5, "unit": "g/dL"},
      {"measurement": "Activity", "setting": "[22]", "result": 47.84, "unit": "mg/dL"},
      {"measurement": "Tmax", "setting": "[23]", "result": 1.5, "unit": "h"},
      {"measurement": "Ratio", "setting": "[24]", "result": 0.41},
      {"measurement": "Activity", "setting": "Mus musculus", "result": "Dose-dependent effect"},
      {"measurement": "Ratio", "setting": "[25]", "result": 0.089},
      {"measurement": "Activity", "setting": "[26]", "result": 177.44, "unit": "U/L"},
      {"measurement": "AUC(0-inf)", "setting": "[27]", "result": 19700, "unit": "ng·h/mL"},
      {"measurement": "Activity", "setting": "[28]", "result": 123.93, "unit": "U/L"},
      {"measurement": "Activity", "setting": "[29]", "result": 46.42, "unit": "mg/dL"}
    ]}
  ]
}
